Published values gathered from unrelated publications.
Each line is one published result; the experiments were not run side by side.
ABL1 non-phosphorylated: Tyrosine-protein kinase ABL1, non-phosphorylated (ABL1, Homo sapiens, UniProt P00519)
ABL1 F317L: Tyrosine-protein kinase ABL1 (ABL1, Homo sapiens, UniProt P00519, F317L)
ABL1 F317I phosphorylated: Tyrosine-protein kinase ABL1, phosphorylated (ABL1, Homo sapiens, UniProt P00519, F317I)
ABL1 H396P non-phosphorylated: Tyrosine-protein kinase ABL1, non-phosphorylated (ABL1, Homo sapiens, UniProt P00519, H396P)
ABL1 F317I non-phosphorylated: Tyrosine-protein kinase ABL1, non-phosphorylated (ABL1, Homo sapiens, UniProt P00519, F317I)
ABL1 M351T phosphorylated: Tyrosine-protein kinase ABL1, phosphorylated (ABL1, Homo sapiens, UniProt P00519, M351T)
ABL1 T315I phosphorylated: Tyrosine-protein kinase ABL1, phosphorylated (ABL1, Homo sapiens, UniProt P00519, T315I)

With O=C(c1ccc(Nc2ncc(Cl)c(-c3cc4ccccc4s3)n2)cc1)N1CCC(N2CCCC2)CC1 the remaining binding was 17% (ABL1 non-phosphorylated; binding; competition with immobilised ligand; 1 µM).
CN(c1nccc(-c2cnn3ncccc23)n1)C1CC1 gave a remaining binding of 100% (ABL1 F317L; binding; 1 µM).
With CCN1CCN(Cc2ccc(C(=O)Nc3ccc(C)c(Oc4ccc5c(c4)CC(=O)N5)c3)cc2C(F)(F)F)CC1 the remaining binding was 2.1% (ABL1 non-phosphorylated; binding; competition with immobilised ligand; 1 µM).
With CC(=O)N1CCC(c2ccc(C(=O)NC3=NCCN3)cc2C(F)(F)F)CC1 the remaining binding was 95% (Tyrosine-protein kinase ABL1, phosphorylated (ABL1, Homo sapiens, UniProt P00519, F317L); cell-free assay; competition with immobilised ligand; 1 µM).
For Cc1cnc(Nc2ccc(C(=O)N3CCC(N4CCCC4)CC3)cc2)nc1-c1cc2ccccc2s1, the remaining binding was 57% (ABL1 F317I phosphorylated; binding; competition with immobilised ligand; 1 µM).
CN([C@@H]1CCc2c(CC(=O)O)c3ccccc3n2C1)S(=O)(=O)c1ccc(F)cc1 has a remaining binding of 100% (ABL1 H396P non-phosphorylated; cell-free assay; competition with immobilised ligand; 1 µM).
C=CC(=O)N1CCC(C(=O)NCC(=O)N2CCN(c3nc(-c4cnc(N)nc4C(F)F)nc(N4CCOCC4)n3)CC2)CC1 has a remaining binding of 94% (ABL1 H396P non-phosphorylated; binding; competition with immobilised ligand; 1 µM).
The remaining binding of CNC(=O)[C@@H]1CC[C@@H](n2c(-c3ccc4cnccc4c3)nc3ccc(C(=O)NCc4cccc(C(N)=O)c4)cc32)C1 is reported as 100% (ABL1 F317I non-phosphorylated; binding; competition with immobilised ligand; 1 µM).
For N#CC1(c2ccccn2)CCN(Cc2cc(C(=O)N3CCCC3)c(=O)n3ccccc23)CC1, the remaining binding was 100% (ABL1 M351T phosphorylated; cell-free assay; competition with immobilised ligand; 1 µM).
The remaining binding of O=C(NCC1CCOCC1)c1n[nH]cc1NC(=O)c1c(F)cccc1F is reported as 91% (ABL1 T315I phosphorylated; binding; competition with immobilised ligand; 1 µM).
COc1cnc(Nc2cccc(S(N)(=O)=O)c2)nc1N1CCN(c2ccccc2)C(=O)C1 has a remaining binding of 84% (ABL1 M351T phosphorylated; binding; competition with immobilised ligand; 1 µM).
The remaining binding of C[C@@H](c1ccc(-n2cnc3c(N)ncnc32)cc1)N1CCc2nn(C)c(Cc3ccccc3)c2C1=O is reported as 78% (ABL1 T315I phosphorylated; binding; competition with immobilised ligand; 0.1 µM).
For c1cncc(-c2cccc(Nc3nccc(NC4CCCCC4)n3)c2)c1, the remaining binding was 38% (ABL1 M351T phosphorylated; binding; competition with immobilised ligand; 10 µM).
With CC(=O)Nc1c(C(C)=O)c(=O)n(C)c2nc(-c3ccc(Cl)cc3Cl)c(-c3ccc(Cl)cc3)cc12 the remaining binding was 77% (ABL1 F317I non-phosphorylated; binding; competition with immobilised ligand; 1 µM).
CN(C)c1ncc(F)c(-c2cnn3ncccc23)n1 has a remaining binding of 89% (ABL1 non-phosphorylated; binding; competition with immobilised ligand; 1 µM).
O=C(NCCCN1CCOCC1)c1ccc(Nc2nccc(-c3cc4ccccc4s3)n2)cc1 has a remaining binding of 19% (Tyrosine-protein kinase ABL1, non-phosphorylated (ABL1, Homo sapiens, UniProt P00519, T315I); binding; competition with immobilised ligand; 1 µM).
Nc1ncc2c(n1)-c1c([nH]c3ccc(C#CC4CC4)cc13)CCCC2 has a remaining binding of 95% (Tyrosine-protein kinase ABL1, phosphorylated (ABL1, Homo sapiens, UniProt P00519, Y253F); binding; competition with immobilised ligand; 1 µM).
With O=C(Nc1cccnn1)N1CC(C/C=C/c2cncc(Oc3ccc(C(F)(F)F)cn3)n2)C1 the remaining binding was 67% (ABL1 F317I phosphorylated; cell-free assay; competition with immobilised ligand; 1 µM).
With N[C@H]1CCN(c2nccc(-c3cnn4ncccc34)n2)C1 the remaining binding was 100% (ABL1 F317L; binding; 1 µM).
COc1cc(-c2cn(C3CCc4c(F)cccc4N(CC(F)(F)F)C3=O)nn2)ccc1-n1cnc(C)c1 (centres unmarked) gave a remaining binding of 100% (Tyrosine-protein kinase ABL1, phosphorylated (ABL1, Homo sapiens, UniProt P00519); cell-free assay; competition with immobilised ligand; 1 µM).
O=C(NCCCN1CCOCC1)c1ccc(Nc2ncc(Cl)c(-c3ccc(Cl)s3)n2)cc1 has a remaining binding of 2.5% (ABL1 T315I phosphorylated; binding; competition with immobilised ligand; 1 µM).
The remaining binding of CN(C)C(=O)Cn1cc(-c2nc([C@@](C)(c3ccc(-c4cnc(N)nc4)cc3)C3CC3)no2)cn1 is reported as 0% (Tyrosine-protein kinase ABL1, non-phosphorylated (ABL1, Homo sapiens, UniProt P00519, Q252H); cell-free assay; competition with immobilised ligand; 1 µM).
The remaining binding of c1cnn2ncc(-c3ccnc(N4CCC45COC5)n3)c2c1 is reported as 64% (Tyrosine-protein kinase ABL1 (ABL1, Homo sapiens, UniProt P00519, T315I); binding; 1 µM).
